Results pooled from the literature.
Protocols differ between the studies behind these lines.
Organism: Mycolicibacterium smegmatis
Read-out: microbial growth

| Compound | method | strain | time | MIC |
| --- | --- | --- | --- | --- |
| CCCCCCCCCCC[C@@H](C[C@@H]1OC(=O)[C@H]1CCCCCC)OC(=O)[C@H](CC(C)C)NC=O | resazurin | MC^2155 | – | 48 µg/mL |
| Cc1ccc(Nc2nc(-c3cc(C(=O)Nc4cccc(C)n4)no3)cs2)cc1 | – | MC2155 | – | > 64 µg/mL |
| NCC[C@H](O)C(=O)N[C@@H]1C[C@H](N)[C@@H](O[C@H]2O[C@H](CN)[C@@H](O)[C@H](O)[C@H]2O)[C@H](O)[C@H]1O[C@H]1O[C@H](CO)[C@@H](O)[C@H](N)[C@H]1O | broth dilution | MC2155 | – | ≤ 0.5 µg/mL |
| Cc1ccc(Nc2nc(-c3cc(C(=O)Nc4ccccn4)no3)cs2)cc1 | – | MC2155 | – | > 64 µg/mL |
| C[C@@H](O)[C@H]1C(=O)N2C(C(=O)O)=C(SCCN=CN)C[C@H]12 | resazurin | MC^2155 | 24 h | 2.3 µg/mL |
| CCCCCC[C@H](CN1CCC(COc2cccc(C(=NOC)c3ccc(Cl)cc3)c2)CC1)OC(N)=O | agar dilution | – | – | 6.5 µg/mL |
| CO[C@@H]1[C@@H](OC(N)=O)[C@@H](O)[C@H](Oc2ccc3c(O)c(NC(=O)c4ccc(O)c(CC=C(C)C)c4)c(=O)oc3c2C)OC1(C)C | resazurin | MC^2155 | 24 h | 8 µg/mL |
| COc1ccc(-c2c[nH]c(N)n2)cc1 | – | ATCC700084 MC^2155 | 48 h | 200 µM |
| CO[C@H]1/C=C/O[C@@]2(C)Oc3c(C)c(O)c4c(O)c(c(/C=N/N5CCN(C)CC5)c(O)c4c3C2=O)NC(=O)/C(C)=C\C=C\[C@H](C)[C@H](O)[C@@H](C)[C@@H](O)[C@@H](C)[C@H](OC(C)=O)[C@@H]1C | resazurin | MC^2155 | 24 h | 0.8 µg/mL |
| CCOc1ccc(-c2c[nH]c(N)n2)cc1 | – | ATCC700084 MC^2155 | 48 h | 200 µM |
| CC(=O)O[C@H]1C[C@@]2(C)[C@@H](C[C@@H](O)[C@H]3[C@@]4(C)CC[C@@H](O)[C@@H](C)[C@@H]4CC[C@@]32C)/C1=C(\CCC=C(C)C)C(=O)O | resazurin | MC^2155 | 24 h | 50 µg/mL |
| Cc1ccc(-c2c[nH]c(N)n2)cc1 | – | ATCC700084 MC^2155 | 48 h | 100 µM |
| Cc1ccc(Nc2nc(-c3cc(C(=O)Nc4ccc(O)cc4)no3)cs2)cc1 | – | MC2155 | – | > 64 µg/mL |
| CCCOc1ccc(-c2c[nH]c(N)n2)cc1 | – | ATCC700084 MC^2155 | 48 h | 100 µM |
| CCN[C@@H]1C[C@H](N)[C@@H](O[C@H]2OC(CN)=CC[C@H]2N)[C@H](O)[C@H]1O[C@H]1OC[C@](C)(O)[C@H](NC)[C@H]1O | broth dilution | – | 72 h | 2 µg/mL |
| NNC(=O)c1ccncc1 | broth dilution | ATCC700084 MC^2155 | – | 32 µg/mL |
| Cl.N=C(N)N/N=C/c1ccc(-c2ccc(/C=N/Nc3ccccc3Cl)cc2)cc1 | – | MC2155 | – | 1.7 µg/mL |
